Biological target: Melanocortin receptor 4 (Homo sapiens, UniProt P32245)
Test: Displacement of Eu-DTPA-NDP-a-MSH chelate from human melanocortin-4 receptor expressed in HEK293 cells after 1 hr by competitive DELFIA assay
How it was run: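 HEK293 cells stably carrying hMC4R (pcDNA3.1) were grown in DMEM plus 10% FBS, seeded at 12,000 cells/well and cultured 3 days. Whole cells were competed with unlabeled ligand against 10 nM (final) Eu-DTPA-NDP-α-MSH in binding medium (DMEM, 1 mM 1,10-phenanthroline, bacitracin, leupeptin, 0.3% BSA) for 1 h at 37 °C, in quadruplicate. EC50 and Hill slope came from variable-slope sigmoidal fits.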

Melanocortin receptor 4, sequence (P32245 whole entry): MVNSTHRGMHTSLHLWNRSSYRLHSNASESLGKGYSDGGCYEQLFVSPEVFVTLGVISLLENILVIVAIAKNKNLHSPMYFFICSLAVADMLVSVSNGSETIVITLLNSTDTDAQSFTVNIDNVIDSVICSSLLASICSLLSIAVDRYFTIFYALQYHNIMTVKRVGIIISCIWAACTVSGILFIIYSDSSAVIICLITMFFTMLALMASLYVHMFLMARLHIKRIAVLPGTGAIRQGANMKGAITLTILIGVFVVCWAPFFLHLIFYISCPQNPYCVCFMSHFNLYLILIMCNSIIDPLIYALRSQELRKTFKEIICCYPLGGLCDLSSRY

EC50 | Structure (SMILES)
1.7 nM | CCCC[C@H](NC(=O)COCC(=O)NCCCOCCOCCOCCCNC(=O)COCC(=O)NCCCOCCOCCOCCCNC(=O)[C@H](Cc1c[nH]c2ccccc12)NC(=O)[C@H](CCCNC(=N)N)NC(=O)[C@@H](Cc1ccccc1)NC(=O)[C@H](Cc1cnc[nH]1)NC(=O)[C@H](CCC(=O)O)NC(=O)[C@H](CC(C)C)NC(=O)[C@H](CO)NC(C)=O)C(=O)N[C@H]1CC(=O)NCCCC[C@@H](C(N)=O)NC(=O)[C@H](Cc2c[nH]c3ccccc23)NC(=O)[C@H](CCCNC(=N)N)NC(=O)[C@@H](Cc2ccc3ccccc3c2)NC(=O)[C@H](Cc2cnc[nH]2)NC1=O
1.6 nM | CCCC[C@H](NC(=O)CNC(=O)[C@@H]1CCCN1C(=O)CNC(=O)[C@@H]1CCCN1C(=O)CNC(=O)[C@@H]1CCCN1C(=O)CNC(=O)[C@@H]1CCCN1C(=O)CNC(=O)[C@@H]1CCCN1C(=O)CNC(=O)[C@@H]1CCCN1C(=O)CNC(=O)[C@@H]1CCCN1C(=O)CNC(=O)[C@@H]1CCCN1C(=O)CNC(=O)[C@@H]1CCCN1C(=O)CNC(=O)[C@@H]1CCCN1C(=O)CNC(=O)[C@@H]1CCCN1C(=O)CNC(=O)[C@@H]1CCCN1C(=O)[C@H](Cc1c[nH]c2ccccc12)NC(=O)[C@H](CCCNC(=N)N)NC(=O)[C@@H](Cc1ccccc1)NC(=O)[C@H](Cc1cnc[nH]1)NC(=O)[C@H](CCC(=O)O)NC(=O)[C@H](CC(C)C)NC(=O)[C@H](CO)NC(C)=O)C(=O)N[C@H]1CC(=O)NCCCC[C@@H](C(N)=O)NC(=O)[C@H](Cc2c[nH]c3ccccc23)NC(=O)[C@H](CCCNC(=N)N)NC(=O)[C@@H](Cc2ccc3ccccc3c2)NC(=O)[C@H](Cc2cnc[nH]2)NC1=O

— BindingDB's records for doi:10.1016/j.bmc.2014.09.055 (University of Arizona, 2014)
